{
  "source": "ChEMBL document CHEMBL2413032",
  "about": "“Synthesis and evaluation of 1-[2-(4-[(11)C]methoxyphenyl)phenyl]piperazine for imaging of the serotonin 5-HT7 receptor in the rat brain” (Bioorg Med Chem, 2013)",
  "key": {"[1]": {"molecular_target": "5-hydroxytryptamine receptor 7 (Rattus norvegicus) (UniProt P32305)", "sequence (P32305 whole entry)": "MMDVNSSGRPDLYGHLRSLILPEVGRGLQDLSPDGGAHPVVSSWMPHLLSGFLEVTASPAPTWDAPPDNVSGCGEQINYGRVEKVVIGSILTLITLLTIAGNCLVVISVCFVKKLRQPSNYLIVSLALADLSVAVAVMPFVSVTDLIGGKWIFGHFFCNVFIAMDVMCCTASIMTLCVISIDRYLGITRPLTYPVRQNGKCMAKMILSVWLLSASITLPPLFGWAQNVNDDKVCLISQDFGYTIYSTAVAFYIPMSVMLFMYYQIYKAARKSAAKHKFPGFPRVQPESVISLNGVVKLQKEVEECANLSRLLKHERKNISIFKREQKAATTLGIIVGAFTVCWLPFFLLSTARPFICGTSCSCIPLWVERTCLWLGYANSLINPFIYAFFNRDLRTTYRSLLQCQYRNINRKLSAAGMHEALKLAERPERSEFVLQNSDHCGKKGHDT", "experiment": "Binding affinity to 5-HT7 in Sprague-Dawley rat thalamus at 1 nM after 30 mins by autoradiography", "settings": "tested as the 11C-labelled form", "procedure,_shortened": "(§1)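 Frozen sagittal male Sprague–Dawley rat brain sections were preincubated 3 × 5 min in 50 mM Tris–HCl, pH 7.4, at room temperature. They were then incubated 30 min at room temperature in fresh buffer with 1 nM [11C]tracer, alone or with unlabeled ligand or SB269970 added to define specific binding. Sections were washed 3 × 5 min in cold buffer, dipped in cold water and air-dried. Imaging-plate photo-stimulated luminescence was read in regions of interest; n = 4.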"}, "[2]": {"molecular_target": "T1, 5-hydroxytryptamine receptor 1A (Rattus norvegicus) (UniProt P19327)", "T1 sequence (whole entry)": "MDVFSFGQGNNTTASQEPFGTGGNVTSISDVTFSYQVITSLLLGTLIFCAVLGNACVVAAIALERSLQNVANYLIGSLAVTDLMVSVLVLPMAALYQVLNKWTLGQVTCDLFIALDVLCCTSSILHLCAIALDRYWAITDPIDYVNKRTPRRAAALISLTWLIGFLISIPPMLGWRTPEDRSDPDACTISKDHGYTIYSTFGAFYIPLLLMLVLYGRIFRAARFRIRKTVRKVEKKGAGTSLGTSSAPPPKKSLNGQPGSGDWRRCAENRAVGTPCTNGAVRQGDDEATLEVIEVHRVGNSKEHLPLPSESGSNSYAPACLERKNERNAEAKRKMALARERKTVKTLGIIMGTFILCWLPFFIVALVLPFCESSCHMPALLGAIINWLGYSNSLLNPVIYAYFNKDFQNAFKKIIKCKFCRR", "experiment": "Binding affinity to 5-HT1A in Sprague-Dawley rat hippocampus at 1 nM after 30 mins by autoradiography", "format": "tissue-based", "settings": "tested as the 11C-labelled form"}, "[3]": {"molecular_target": "T1, 5-hydroxytryptamine receptor 1A (Rattus norvegicus)", "experiment": "Binding affinity to 5-HT1A in Sprague-Dawley rat hippocampus after 30 mins by autoradiography", "format": "tissue-based"}, "[4]": {"molecular_target": "5-hydroxytryptamine receptor 7 (Rattus norvegicus) (UniProt P32305)", "experiment": "Binding affinity to 5-HT7 in Sprague-Dawley rat pons/medulla at 1 nM after 30 mins by autoradiography", "settings": "tested as the 11C-labelled form", "procedure,_shortened": "as §1"}, "[5]": {"molecular_target": "T1, 5-hydroxytryptamine receptor 1A (Rattus norvegicus)", "experiment": "Binding affinity to 5-HT1A in Sprague-Dawley rat cerebral cortex at 1 nM after 30 mins by autoradiography", "format": "tissue-based", "settings": "tested as the 11C-labelled form"}, "[6]": {"molecular_target": "5-hydroxytryptamine receptor 7 (Rattus norvegicus) (UniProt P32305)", "experiment": "Binding affinity to 5-HT7 in Sprague-Dawley rat straitum at 1 nM after 30 mins by autoradiography", "settings": "tested as the 11C-labelled form", "procedure,_shortened": "as §1"}, "[7]": {"molecular_target": "5-hydroxytryptamine receptor 7 (Rattus norvegicus) (UniProt P32305)", "experiment": "Binding affinity to 5-HT7 in Sprague-Dawley rat brain assessed as reduction in total radioactivity at 1 nM after 30 mins by autoradiography in presence of SB269970", "settings": "tested as the 11C-labelled form", "procedure,_shortened": "as §1"}, "[8]": {"molecular_target": "5-hydroxytryptamine receptor 7 (Rattus norvegicus) (UniProt P32305)", "experiment": "Binding affinity to 5-HT7 in Sprague-Dawley rat cerebellum at 1 nM after 30 mins by autoradiography", "settings": "tested as the 11C-labelled form", "procedure,_shortened": "as §1"}, "[9]": {"molecular_target": "5-hydroxytryptamine receptor 7 (Rattus norvegicus, UniProt P32305)", "sequence (P32305 whole entry)": "as the sequence (P32305 whole entry) above", "experiment": "Binding affinity to 5-HT7 in rat brain", "format": "tissue-based"}, "[10]": {"molecular_target": "5-hydroxytryptamine receptor 7 (Rattus norvegicus) (UniProt P32305)", "experiment": "Binding affinity to 5-HT7 in Sprague-Dawley rat brain assessed as reduction in total radioactivity at 1 nM after 30 mins by autoradiography in presence of unlabelled compound", "settings": "tested as the 11C-labelled form", "procedure,_shortened": "as §1"}, "[11]": {"molecular_target": "T1, 5-hydroxytryptamine receptor 1A (Rattus norvegicus)", "experiment": "Binding affinity to 5-HT1A in Sprague-Dawley rat frontal cortex after 30 mins by autoradiography", "format": "tissue-based"}, "[12]": {"system": "Brain", "experiment": "Biodistribution in Sprague-Dawley rat brain at 0.07 to 0.11 nmol, iv after 90 mins by HPLC analysis", "format": "ADME, organism-based", "settings": "in vivo, 1.5 h", "procedure,_shortened": "(§2)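 Small-animal PET in male Sprague–Dawley rats (220–240 g, 7 weeks) under isoflurane (5% induction, 1–2% maintenance). A 90-min 3D list-mode emission scan (350–750 keV) started immediately after intravenous tracer injection, framed 4 × 1, 8 × 2, 14 × 5 min. Regional uptake was decay-corrected to injection time and expressed as SUV normalized to injected radioactivity and body weight; n = 3.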"}, "[13]": {"system": "Rattus norvegicus", "experiment": "Biodistribution in Sprague-Dawley rat frontal cortex assessed as increase in uptake at 0.07 to 0.11 nmol, iv pre-treated with 3 mg/kg of SB269970 measured up to 90 mins by HPLC analysis relative to control", "format": "ADME, organism-based", "set-up": "dose 3 mg/kg, route intravenous", "settings": "in vivo", "procedure,_shortened": "(§3)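 PET blocking study in male Sprague–Dawley rats under isoflurane. SB269970 3 mg/kg, in saline with 10% ethanol and 5% polysorbate 80, was given 1 min before intravenous tracer. A 90-min 3D list-mode scan (350–750 keV) followed. Regional decay-corrected SUV time-activity curves were compared with baseline animals; n = 3 per group.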"}, "[14]": {"system": "Thalamus", "experiment": "Biodistribution in Sprague-Dawley rat thalamus assessed as increase in uptake at 0.07 to 0.11 nmol, iv pre-treated with 3 mg/kg of SB269970 measured up to 90 mins by HPLC analysis relative to control", "format": "ADME, organism-based", "set-up": "dose 3 mg/kg, route intravenous", "settings": "in vivo", "procedure,_shortened": "as §3"}, "[15]": {"experiment": "Drug metabolism in Sprague-Dawley rat plasma assessed as intact form at 0.07 to 0.11 nmol, iv after 15 mins by HPLC analysis", "format": "ADME, organism-based", "settings": "read-out: Stability", "procedure,_shortened": "(§4)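 At 15 and 60 min after intravenous tracer, rat plasma and brain were taken. Brain was homogenized in ice-cold MeCN/H2O (1:1) and centrifuged 15,000 rpm, 2 min, 4 °C. Supernatants were run on radio-HPLC (C18, 4.6 × 250 mm; MeCN/H2O/TFA 4/6/0.05; 1.0 mL/min). Intact fraction = decay-corrected tracer peak area / total peak area × 100.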"}, "[16]": {"system": "Cerebellum", "experiment": "Biodistribution in Sprague-Dawley rat cerebellum assessed as increase in uptake at 0.07 to 0.11 nmol, iv pre-treated with 3 mg/kg of SB269970 measured up to 90 mins by HPLC analysis relative to control", "format": "ADME, organism-based", "set-up": "dose 3 mg/kg, route intravenous", "settings": "in vivo", "procedure,_shortened": "as §3"}, "[17]": {"experiment": "n-Octanol-sodium phosphate buffer partition coefficient, log D of the compound at pH 7.4 by shake flask method", "format": "physicochemical", "procedure,_shortened": "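Shake flask: [11C]tracer (about 150,000 cpm) was mixed with n-octanol (3.0 g) and 0.1 M sodium phosphate-buffered saline, pH 7.40 (3.0 g). The mix was vortexed 3 min at room temperature and centrifuged 3500 rpm for 5 min; n = 3.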"}, "[18]": {"experiment": "Drug metabolism in Sprague-Dawley rat brain assessed as intact form at 0.07 to 0.11 nmol, iv after 15 mins by HPLC analysis", "format": "ADME, organism-based", "settings": "read-out: Stability", "procedure,_shortened": "as §4"}, "[19]": {"system": "Hippocampus", "experiment": "Biodistribution in Sprague-Dawley rat hippocampus assessed as increase in uptake at 0.07 to 0.11 nmol, iv pre-treated with 3 mg/kg of SB269970 measured up to 90 mins by HPLC analysis relative to control", "format": "ADME, organism-based", "set-up": "dose 3 mg/kg, route intravenous", "settings": "in vivo", "procedure,_shortened": "as §3"}, "[20]": {"system": "Brain", "experiment": "Biodistribution in Sprague-Dawley rat brain at 0.07 to 0.11 nmol, iv after 3 to 5 mins by HPLC analysis", "format": "ADME, organism-based", "settings": "in vivo", "procedure,_shortened": "as §2"}, "[21]": {"experiment": "Drug metabolism in Sprague-Dawley rat plasma assessed as intact form at 0.07 to 0.11 nmol, iv after 60 mins by HPLC analysis", "format": "ADME, organism-based", "settings": "read-out: Stability", "procedure,_shortened": "as §4"}, "[22]": {"experiment": "Drug metabolism in Sprague-Dawley rat brain assessed as intact form at 0.07 to 0.11 nmol, iv after 60 mins by HPLC analysis", "format": "ADME, organism-based", "settings": "read-out: Stability", "procedure,_shortened": "as §4"}},
  "note": "pKi: −log10 of the molar value. The source made the active and inactive calls. No cut-off for these calls is given here.",
  "data": [
    {"smiles": "COc1ccc(-c2ccccc2N2CCNCC2)cc1", "values": [
      {"measurement": "Activity", "setting": "[1]", "result": "Active"},
      {"measurement": "Activity", "setting": "[2]", "result": "inactive"},
      {"measurement": "Bmax", "setting": "[3]", "result": 5, "unit": "nM"},
      {"measurement": "Activity", "setting": "[4]", "result": "Active"},
      {"measurement": "Activity", "setting": "[5]", "result": "inactive"},
      {"measurement": "Activity", "setting": "[6]", "result": "Active"},
      {"measurement": "Activity", "setting": "[7]", "result": "inactive"},
      {"measurement": "Activity", "setting": "[8]", "result": "Active"},
      {"measurement": "pKi", "setting": "[9]", "result": 8.59},
      {"measurement": "Activity", "setting": "[10]", "result": "inactive"},
      {"measurement": "Bmax", "setting": "[11]", "result": 5, "unit": "nM"}
    ]},
    {"smiles": "[11CH3]Oc1ccc(-c2ccccc2N2CCNCC2)cc1", "values": [
      {"measurement": "Drug uptake", "setting": "[12]", "result": 20, "unit": "%"},
      {"measurement": "fold change (FC)", "setting": "[13]", "result": 2},
      {"measurement": "fold change (FC)", "setting": "[14]", "result": 2},
      {"measurement": "remaining at 0.25 h", "setting": "[15]", "result": 51, "unit": "%"},
      {"measurement": "fold change (FC)", "setting": "[16]", "result": 2},
      {"measurement": "logD", "setting": "[17]", "result": 1.67},
      {"measurement": "remaining at 0.25 h", "setting": "[18]", "result": 91, "unit": "%"},
      {"measurement": "fold change (FC)", "setting": "[19]", "result": 2},
      {"measurement": "SUV", "setting": "[20]", "result": 1.2},
      {"measurement": "remaining at 1 h", "setting": "[21]", "result": 30, "unit": "%"},
      {"measurement": "remaining at 1 h", "setting": "[22]", "result": 69, "unit": "%"}
    ]}
  ]
}
